73 sequences from the array DNA melting data of Ke et al. (doi:10.1101/2024.01.08.574731) can be followed below.

A short description of data set [1]: folding enthalpy; higher = less favourable; fluorescence melt of hairpins on a sequencing array, two-state fit. Conditions: sodium 0.088 M. The essentials:
(§1)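 Hairpins were imaged by Cy3 fluorescence on a sequenced MiSeq flow cell with annealed Cy3 and quencher oligos, in 50 mM Na-HEPES pH 8.0, 25 mM NaCl, in 2.5 °C steps up to 60 °C. Bootstrapped two-state fits of normalised signals gave melting temperature and folding enthalpy. Four replicates were combined by inverse variance, and fitted temperatures were raised by 9.35 °C to match UV melts.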

The nature of data set [2]: melting temperature; fluorescence melt of hairpins on a sequencing array, two-state fit, raised by 9.35 °C to match UV melts. Conditions: sodium 0.088 M. The essentials:
as §1

As for GTCTCGTCGAAAGACGAC (((..(((....)))))), the folding enthalpy in data set [1] is -31.7 kJ/mol. Moreover, in data set [2], the Tm turned out to be 37 °C.
As to GTCTCTCGAAAGAGTGAC (((.(((....))).))), the folding enthalpy in data set [1] was -137 kJ/mol. Moreover, in data set [2], the Tm turned out to be 49.7 °C.
For GTCTCTGGAAACAGAGGC (.(((((....))))).), in that order: -110 kJ/mol and 49.5 °C.
For GTCTGAGAAATCAGAC ((((((....)))))), the folding enthalpy in data set [1] was -157 kJ/mol. For the same sequence, the Tm in data set [2] was 52.4 °C.
For GTCTGAGGAAACTCAAAC ((.((((....)))).)), in that order: -47.3 kJ/mol and 24.5 °C.
Turning to GTCTGAGGAAACTCAGAC (((((((....))))))), the folding enthalpy in data set [1] was -190 kJ/mol. For the same sequence, in data set [2], the Tm turned out to be 63.8 °C.
For GTCTGCACGAAAGTGGAC (((..(((....)))))), in that order: -62.7 kJ/mol and 34.7 °C.
On to GTCTGCCGAAAGGCGAC (((.(((....)))))), for which the folding enthalpy in data set [1] was -75.7 kJ/mol. For the same sequence, in data set [2], the Tm came to 54.9 °C.
For the sequence GTCTGCCGAAAGGCTGAC (((.(((....))).))), in data set [1], the folding enthalpy is -128 kJ/mol. Besides, in data set [2], the Tm was found to be 62.1 °C.
For GTCTGCGAAAGCACAGAC ((((((....)))..))), in that order: -77.9 kJ/mol and 46.3 °C.
GTCTGCGAAAGCAGAGAC ((((((....)))..))): in data set [1], the folding enthalpy is -41.7 kJ/mol. The Tm in data set [2] was 51.4 °C.
For GTCTGCGAAAGCAGGGAC ((((((....)))..))), in that order: -32.6 kJ/mol and 42.8 °C.
For GTCTGCGAAAGCATCGAC ((((((....)))..))), in that order: -61.8 kJ/mol and 33.6 °C.
For GTCTGCGAAAGCATGAC ((((((....))).))), in that order: -98.4 kJ/mol and 52.7 °C.
Take GTCTGCGAAAGCATGGAC ((((((....)))..))): the folding enthalpy in data set [1] was -65.6 kJ/mol. The Tm in data set [2] is 40.7 °C.
Regarding GTCTGCGCGAAAGCGGAC (((..(((....)))))), the folding enthalpy in data set [1] is -55.9 kJ/mol. The Tm in data set [2] is 45.2 °C.
For GTCTGCGGAAACACAGAC (((((.(....).))))), in that order: -184 kJ/mol and 46.7 °C.
For GTCTGGCCGAAAGGCGAC (((..(((....)))))), in that order: -65.6 kJ/mol and 43.9 °C.
For the sequence GTCTGGGGAAACCTAGAC ((((.((....)).)))), in data set [1], the folding enthalpy is -124 kJ/mol. In addition, the Tm in data set [2] was 47.6 °C.
For GTCTGGGGAAACCTAGGC (.((.((....)).)).), in that order: -82.8 kJ/mol and 34.8 °C.
As for GTCTGTACGAAAGTAGAC (((..(((....)))))), in data set [1], the folding enthalpy was -101 kJ/mol. Also, in data set [2], the Tm was determined as 36.4 °C.
For GTCTGTTCGAAAGAAGAC (((..(((....)))))), in that order: -96.3 kJ/mol and 26.4 °C.
For GTCTTAACGAAAGTTGAC (((..(((....)))))), in that order: -65.9 kJ/mol and 31.9 °C.
With GTCTTAGGAAACTAAGGC (.(((((....))))).), the folding enthalpy in data set [1] is -108 kJ/mol. In data set [2], the Tm is 42.9 °C.
For GTCTTAGGAAACTGAGAC ((((.((....)).)))), in that order: -128 kJ/mol and 40.9 °C.
For GTCTTCCGAAAGGACGAC (((.(((....))).))), in that order: -170 kJ/mol and 48.6 °C.
Take GTCTTCGAAAGAAAAGAC ((((((....)))..))): the folding enthalpy in data set [1] was -75 kJ/mol. In addition, the Tm in data set [2] was 30.8 °C.
For GTCTTCGAAAGAAGTGAC ((((((....)))..))), in that order: -55.5 kJ/mol and 34 °C.
For the sequence GTCTTCGGAAACGAAAAC ((.((((....)))).)), the folding enthalpy in data set [1] is -64.6 kJ/mol. Also, the Tm in data set [2] was found to be 29.2 °C.
Turning to GTCTTCGGAAACGAGGAC (((.(((....))).))), the folding enthalpy in data set [1] was -164 kJ/mol. Further, the Tm in data set [2] is 49.7 °C.
For GTCTTGACGAAAGTCGAC (((..(((....)))))), in that order: -45.9 kJ/mol and 35.5 °C.
For GTCTTGCGAAAGCAGAC (((.(((....)))))), in that order: -95.3 kJ/mol and 52.1 °C.
For GTCTTGCGAAAGCATGAC (((.(((....))).))), in that order: -158 kJ/mol and 56.1 °C.
For the sequence GTCTTGGGAAACCAAGGC (.(((((....))))).), the folding enthalpy in data set [1] was -102 kJ/mol. The Tm in data set [2] stood at 51 °C.
For GTCTTGGGAAACCGAGAC ((((.((....)).)))), in that order: -138 kJ/mol and 49.9 °C.
For GTCTTTCGAAAGAACGAC (((.(((....))).))), in that order: -171 kJ/mol and 41 °C.
For GTGAAAACGAAAGTTCAC (((..(((....)))))), in that order: -91 kJ/mol and 38.4 °C.
For the sequence GTGAAACCGAAAGGTCAC (((..(((....)))))), the folding enthalpy in data set [1] is -85.4 kJ/mol. In addition, the Tm in data set [2] worked out at 42 °C.
With GTGAAATCGAAAGATCAC (((..(((....)))))), the folding enthalpy in data set [1] was -71.1 kJ/mol. For the same sequence, in data set [2], the Tm stood at 32.8 °C.
With GTGAACCGAAAGGTCCAC (((.(((....))).))), the folding enthalpy in data set [1] was -103 kJ/mol. Besides, the Tm in data set [2] is 49.8 °C.
In the case of GTGAACCGAAAGGTGCAC (((.(((....))).))), the folding enthalpy in data set [1] is -166 kJ/mol. Moreover, in data set [2], the Tm turned out to be 60.7 °C.
For GTGAACGAAAGTTACCAC ((((((....)))..))), in that order: -64 kJ/mol and 26 °C.
In the case of GTGAACGAAAGTTCAC ((((((....)))))), the folding enthalpy in data set [1] is -109 kJ/mol. Besides, the Tm in data set [2] came to 68.6 °C.
GTGAACGAAAGTTCCAC ((((((....))).))): the folding enthalpy in data set [1] was -66.5 kJ/mol. Besides, the Tm in data set [2] was determined as 39.9 °C.
For GTGAACGAAAGTTGACAC ((((((....)))..))), in that order: -77.7 kJ/mol and 34.8 °C.
Take GTGAACGAAAGTTTACAC ((((((....)))..))): the folding enthalpy in data set [1] was -77.9 kJ/mol. Also, the Tm in data set [2] came out at 39.6 °C.
For GTGAACGAAAGTTTCAC ((((((....))).))), in that order: -92.1 kJ/mol and 47.9 °C.
For GTGAACGGAAACGTTTAC ((.((((....)))).)), the folding enthalpy in data set [1] is -124 kJ/mol. Besides, the Tm in data set [2] was 46.9 °C.
For GTGAACTCGAAAGAGCAC (((..(((....)))))), in that order: -55.9 kJ/mol and 35.1 °C.
For GTGAAGGCGAAAGCCCAC (((..(((....)))))), the folding enthalpy in data set [1] is -65.1 kJ/mol. Moreover, the Tm in data set [2] was 46.7 °C.
For the sequence GTGAAGGGAAACCTTCAC (((((((....))))))), the folding enthalpy in data set [1] was -193 kJ/mol. Besides, the Tm in data set [2] came out at 60 °C.
For GTGAAGGGAAACCTTTAC ((.((((....)))).)), in that order: -106 kJ/mol and 39.6 °C.
As to GTGAAGGGAAACCTTTGC (..((((....))))..), in data set [1], the folding enthalpy is -84.3 kJ/mol. Besides, in data set [2], the Tm amounted to 31.7 °C.
For GTGAATACGAAAGTACAC (((..(((....)))))), in that order: -52.2 kJ/mol and 27.5 °C.
Regarding GTGAATGAAAATTCAC ((((((....)))))), the folding enthalpy in data set [1] was -125 kJ/mol. Further, the Tm in data set [2] came out at 52.3 °C.
Regarding GTGAATGGAAACATCCAC (((.(((....))).))), the folding enthalpy in data set [1] is -101 kJ/mol. Also, the Tm in data set [2] is 34.6 °C.
Turning to GTGACAGGAAACCGTCAC (((((.(....).))))), the folding enthalpy in data set [1] is -145 kJ/mol. Further, in data set [2], the Tm was 50.4 °C.
For GTGACCGAAAGGTGACAC ((((((....)))..))), in that order: -67 kJ/mol and 42.8 °C.
For GTGACCGAAAGGTTCAC ((((((....))).))), in that order: -124 kJ/mol and 53 °C.
For GTGACCGGAAACGACCAC (((..((....))..))), in that order: -88.9 kJ/mol and 30.4 °C.
For the sequence GTGACCGGAAACGATCAC ((((.((....)).)))), the folding enthalpy in data set [1] was -166 kJ/mol. Moreover, the Tm in data set [2] came to 46.6 °C.
For GTGACCGGAAACGGCCAC (((.(((....))).))), in that order: -163 kJ/mol and 54.2 °C.
For GTGACCGGAAACGGTTAC ((.((((....)))).)), in that order: -110 kJ/mol and 54.9 °C.
With GTGACGCGAAAGCGCAC (((.(((....)))))), the folding enthalpy in data set [1] was -62.9 kJ/mol. The Tm in data set [2] is 58.8 °C.
For GTGACGGGAAACTGTCGC (.(((.(....).))).), in that order: -118 kJ/mol and 45.8 °C.
For the sequence GTGACTCGAAAGAGCAC (((.(((....)))))), the folding enthalpy in data set [1] was -109 kJ/mol. The Tm in data set [2] turned out to be 48.1 °C.
GTGACTCGAAAGAGGCAC (((.(((....))).))): the folding enthalpy in data set [1] is -144 kJ/mol. The Tm in data set [2] is 67.9 °C.
On to GTGACTGGAAACAGTCGC (.(((((....))))).), for which the folding enthalpy in data set [1] was -128 kJ/mol. In addition, the Tm in data set [2] turned out to be 56.2 °C.
For GTGAGAGGAAACTTTCAC ((((.((....)).)))), in that order: -99.6 kJ/mol and 35.1 °C.
Turning to GTGAGCGAAAGCTAACAC ((((((....)))..))), the folding enthalpy in data set [1] was -64.5 kJ/mol. Further, the Tm in data set [2] was found to be 44 °C.
For GTGAGCGAAAGCTAGCAC ((((((....)))..))), in that order: -47.9 kJ/mol and 40.4 °C.
With GTGAGCGAAAGCTGCAC ((((((....))).))), in data set [1], the folding enthalpy is -57.7 kJ/mol. Also, the Tm in data set [2] came to 48.7 °C.
For GTGAGCGAAAGCTGCCAC ((((((....)))..))), in that order: -35.6 kJ/mol and 37.6 °C.
